Here are results for 9 compounds from ChEMBL document CHEMBL1667841, “Furoxan nitric oxide donor coupled chrysin derivatives: synthesis and vasculoprotection” (Bioorg Med Chem Lett, 2011).

The target of data set [1] is Aldo-keto reductase family 1 member B1 (Homo sapiens, UniProt P15121). Put plainly: Inhibition of aldose reductase by spectrophotometric analysis.
Data set [2] can be described thus: Inhibition of advanced glycation end product formation in phosphate buffered saline at pH 7.4 after 14 days by fluorospectrophotometry. It is filed as physicochemical.
The nature of data set [3]: Induction of NO release in phosphate buffered saline of pH 7.4 at 10^-4 M after 1 hr by Griess assay in presence of L-cysteine. It counts as physicochemical. The settings on record: buffer, pH 7.4, 1 h, 100 µM. In short, it runs like this: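 Compound at 10^-4 M final in 1:1 v/v 50 mM PBS (pH 7.4)/MeOH containing 5 × 10^-4 M L-cysteine, 1 h at 37 °C; mixture treated with Griess reagent, 10 min at room temperature, absorbance 540 nm. Nitrite quantified against sodium nitrite standards (10–80 nmol/mL); expressed as % of theoretical 1 mol NO/mol compound, n = 3.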

Where only a bound is given, the exact number is not on record here.

Consider `O=C(COc1cc(O)c2c(=O)cc(-c3ccccc3)oc2c1)OCc1c(-c2ccccc2)no[n+]1[O-]`, for which, in data set [1], the IC50 was 0.75 µM. Regarding `O=c1cc(-c2ccccc2)oc2cc(O)cc(O)c12` [CHRYSIN], the 50% inhibitory concentration (IC50) in data set [2] came to 63.5 µM; in data set [1], 7.78 µM. In data set [1], `CC(=O)Oc1cc(OCC(=O)OCc2ccc(OCc3c(-c4ccccc4)no[n+]3[O-])cc2)cc2oc(-c3ccccc3)cc(=O)c12` had a 50% inhibitory concentration (IC50) of 1.93 µM.

For `CC(=O)Oc1cc(OCC(=O)OCc2c(-c3ccccc3)no[n+]2[O-])cc2oc(-c3ccccc3)cc(=O)c12`, the IC50 in data set [1] worked out at 0.9 µM.

In data set [1], `[O-][n+]1onc(-c2ccccc2)c1CO` had a half-inhibitory concentration (IC50) not below 10 µM.

As for `O=C(COc1cc(O)c2c(=O)cc(-c3ccccc3)oc2c1)OCc1ccc(OCc2c(-c3ccccc3)no[n+]2[O-])cc1`, in data set [1], 0.4 µM corresponded to half-maximal inhibition (IC50). As to `CC(=O)Oc1cc(OCC(=O)OCc2cccc(OCc3c(-c4ccccc4)no[n+]3[O-])c2)cc2oc(-c3ccccc3)cc(=O)c12`, the Activity in data set [3] was 1.89%. Also, the IC50 came out at 26.4 µM in data set [2] and 1.62 µM in data set [1]. As to `N=C(N)NN` [PIMAGEDINE], in data set [2], the IC50 came out at 826 µM.

In the case of `O=C(COc1cc(O)c2c(=O)cc(-c3ccccc3)oc2c1)OCc1cccc(OCc2c(-c3ccccc3)no[n+]2[O-])c1`, half-maximal inhibition in data set [1] (IC50) was put at 0.22 µM.
